In ChEMBL document CHEMBL1135672, “QSAR evaluation of the Ch'an Su and related bufadienolides against the colchicine-resistant primary liver carcinoma cell line PLC/PRF/5(1)” (J Med Chem, 2002) one finds IC50 data, which are given here for 39 compounds.

Values after ≈ are worked out from the molar mass of the structure shown.

The nature of test [1]: Inhibitory activity against the primary liver carcinoma (PLC) cell line PLC/PRF/5. The format is functional, Homo sapiens.
Test [2] is described as follows: Inhibitory activity against colchicine resistant parent primary liver carcinoma (PLC) cell line PLC/PRF/5. It is filed as functional, Homo sapiens. The procedure, abridged:
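PLC/PRF/5 cells were precultured 24 h at 37 °C in 5% CO₂ in 96-well plates, then given colchicine at 0.5 μg/mL. Test compounds were added in dilutions of 10⁻²–10⁻⁶ μg/mL and incubated 72 h at 37 °C in 5% CO₂. Survival was read by MTT. IC50 is the μg/mL giving 50% growth inhibition of the colchicine-resistant cells.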

For `C[C@]12CCC3C(CC[C@@H]4C[C@@H](O)CC[C@]34C)C1=CC[C@@H]2C1=CC(=O)OC1` (stereo partly drawn), the IC50 in test [1] was 0.36 µg/mL (≈ 1.01 µM); in test [2] it was 0.73 µg/mL (≈ 2.05 µM).

With `C[C@]12C=CC(=O)C[C@H]1CCC1C2CC[C@]2(C)[C@@H](c3ccc(=O)oc3)C[C@H]3O[C@]132` (stereo partly drawn), the IC50 stood at 2.6 µg/mL (≈ 6.83 µM) in test [1] and 7.8 µg/mL (≈ 20.5 µM) in test [2].

In the case of `CC(=O)O[C@H]1CC[C@@]2(C)[C@H](CC[C@@H]3[C@@H]2CC[C@]2(C)[C@@H](c4ccc(=O)oc4)C(=O)[C@H]4O[C@@]432)C1`, the half-maximal inhibitory concentration (IC50) in test [1] stood at 2.4 µg/mL (≈ 5.45 µM); in test [2], 7.6 µg/mL (≈ 17.3 µM).

In the case of `C[C@]12CC[C@H]3[C@@H](CC[C@]4(O)C[C@@H](O)CC[C@]34C=O)[C@@]1(O)CC[C@@H]2c1ccc(=O)oc1`, the IC50 in test [1] was 0.00016 µg/mL (≈ 0.000384 µM); in test [2], 0.00053 µg/mL (≈ 0.00127 µM).

Take `C[C@]12CC[C@H](O)C[C@H]1CC[C@@H]1[C@@H]2CC[C@]2(C)C(/C(=C/CO)CO)C[C@H]3O[C@]132` (stereo partly drawn): the IC50 in test [1] and in test [2] was more than 50 µg/mL in each case.

With `COC(=O)CCCCCCC(=O)O[C@H]1CC[C@@]2(C)[C@H](CC[C@@H]3[C@@H]2CC[C@]2(C)[C@@H](C4=CC(=O)OC4)CC[C@]32O)C1`, the IC50 in test [1] was found to be 0.53 µg/mL (≈ 0.973 µM); in test [2], 0.98 µg/mL (≈ 1.8 µM).

Regarding `CC(=O)O[C@H]1CC[C@@]2(C)[C@H](CC[C@@H]3[C@@H]2CC[C@]2(C)[C@@H](c4ccc(=O)oc4)C[C@H](O)[C@]32O)C1`, the IC50 in test [1] is 0.71 µg/mL (≈ 1.6 µM); in test [2] it was 5.6 µg/mL (≈ 12.6 µM).

For `COC(=O)C/C=C/C1=CO[C@]23CCC1[C@@]2(C)C[C@@H](OC(C)=O)[C@H]1[C@H]3CC[C@@H]2C[C@@H](OC(C)=O)CC[C@@]21C`, the IC50 in test [1] worked out at 9.7 µg/mL (≈ 18.8 µM); in test [2], 20 µg/mL (≈ 38.9 µM).

As to `C[C@]12CC[C@H](OC(=O)CCC(=O)O)C[C@H]1CC[C@@H]1[C@@H]2CC[C@]2(C)[C@@H](c3ccc(=O)oc3)CC[C@]12O`, the IC50 in test [1] came to 0.066 µg/mL (≈ 0.136 µM); in test [2], 0.51 µg/mL (≈ 1.05 µM).

As to `CC(=O)O[C@H]1[C@H]2O[C@]23[C@@H]2CC[C@@H]4C[C@@H](OC(=O)CCC(=O)O)CC[C@]4(C)[C@H]2CC[C@]3(C)[C@H]1c1ccc(=O)oc1`, the IC50 in test [1] is 0.85 µg/mL (≈ 1.57 µM); in test [2] it was 0.96 µg/mL (≈ 1.77 µM).

As for `C[C@]12CC[C@H](O)C[C@H]1CC[C@@H]1[C@@H]2CC[C@]2(C)C3CC[C@]12OC=C3/C=C/CC(=O)O`, the IC50 was 10 µg/mL (≈ 25 µM) in test [1] and more than 50 µg/mL in test [2].

As for `CC(=O)O[C@H]1[C@H]2O[C@]23[C@@H]2CC[C@@H]4C[C@@H](OC(=O)CCCCCCC(=O)O)CC[C@]4(C)[C@H]2CC[C@]3(C)[C@H]1c1ccc(=O)oc1`, the results for the IC50 in test [1] and in test [2] were 0.01 µg/mL (≈ 0.0167 µM) and 0.06 µg/mL (≈ 0.1 µM), respectively.

For `CC(=O)CC1CC2C(O1)[C@H]1O[C@]13[C@@H]1CC[C@@H]4C[C@@H](O)CC[C@]4(C)[C@H]1CC[C@]23C` (stereo partly drawn), the IC50 was 9.5 µg/mL (≈ 24.5 µM) in test [1] and more than 50 µg/mL in test [2].

As to `C[C@]12CC[C@@H](O)C[C@H]1CC[C@@H]1[C@@H]2CC[C@]2(C)[C@@H](c3ccc(=O)oc3)C[C@H]3O[C@]132`, the IC50 stood at 8.3 µg/mL (≈ 21.6 µM) in test [1] and 43 µg/mL (≈ 112 µM) in test [2].

For `CC(=O)O[C@H]1[C@H]2O[C@]23[C@@H]2CC[C@@H]4C[C@@H](OC(=O)c5cc([N+](=O)[O-])cc([N+](=O)[O-])c5)CC[C@]4(C)[C@H]2CC[C@]3(C)[C@H]1c1ccc(=O)oc1`, the IC50 in test [1] came out at 0.78 µg/mL (≈ 1.23 µM); in test [2], 9.6 µg/mL (≈ 15.1 µM).

In the case of `C[C@]12CC[C@H]3[C@@H](CC[C@@H]4C[C@@H](O)CC[C@@]43C=O)[C@]13O[C@@H]3C[C@@H]2c1ccc(=O)oc1`, the IC50 was 0.0089 µg/mL (≈ 0.0223 µM) in test [1] and 0.075 µg/mL (≈ 0.188 µM) in test [2].

For the compound `COC(=O)C/C=C/C1=CO[C@]23CCC1[C@@]2(C)CC[C@H]1[C@H]3CC[C@@H]2C[C@@H](O)CC[C@@]21C`, the results for the half-maximal inhibitory concentration (IC50) in test [1] and in test [2] were 9.1 µg/mL (≈ 21.9 µM) and 45 µg/mL (≈ 109 µM), respectively.

As for `COC(=O)C/C=C/C1=CO[C@]23CCC1[C@@]2(C)CC[C@H]1[C@H]3CC[C@@H]2C[C@@H](OC(C)=O)CC[C@@]21C`, the values for the IC50 in test [1] and in test [2] were 6.6 µg/mL (≈ 14.5 µM) and 41 µg/mL (≈ 89.8 µM), respectively.

Regarding `C[C@]12CC[C@H](O)C[C@H]1CC[C@@H]1[C@@H]2CC[C@]2(C)[C@@H](c3ccc(=O)oc3)C[C@H](O)[C@]12Cl`, the IC50 is 0.07 µg/mL (≈ 0.166 µM) in test [1] and 0.82 µg/mL (≈ 1.95 µM) in test [2].

For `C[C@]12CC[C@H](O)C[C@H]1CC[C@@H]1[C@@H]2CC[C@]2(C)[C@@H](c3ccc(=O)oc3)C[C@H](O)[C@]12O`, the IC50 in test [1] was determined as 35 µg/mL (≈ 86.9 µM); in test [2], 30 µg/mL (≈ 74.5 µM).

Take `CC(=O)O[C@H]1CC[C@@]2(C)[C@H](CC[C@@H]3[C@@H]2CC[C@]2(C)[C@@H](c4ccc(=O)oc4)[C@H](O)[C@H]4O[C@]342)C1`: the IC50 in test [1] worked out at 6.7 µg/mL (≈ 15.1 µM); in test [2] it was 7.5 µg/mL (≈ 16.9 µM).

For `C=C(C)C(=O)O[C@H]1CC[C@@]2(C)[C@H](CC[C@@H]3[C@@H]2CC[C@]2(C)[C@@H](c4ccc(=O)oc4)CC[C@]32O)C1`, the IC50 in test [1] turned out to be 0.059 µg/mL (≈ 0.13 µM); in test [2], 0.097 µg/mL (≈ 0.213 µM).

For the compound `CC(=O)O[C@H]1CC[C@@]2(C)[C@H](CC[C@@H]3[C@@H]2CC[C@]2(C)[C@@H](c4ccc(=O)oc4)CC(=O)[C@]32O)C1`, the half-inhibitory concentration (IC50) in test [1] is 0.077 µg/mL (≈ 0.174 µM); in test [2] it was 6.4 µg/mL (≈ 14.5 µM).

Turning to `COC(=O)C/C=C/C1=CO[C@]23C[C@H](OC(C)=O)C1[C@@]2(C)CC[C@H]1[C@H]3CC[C@@H]2C[C@@H](OC(C)=O)CC[C@@]21C`, the IC50 in test [1] worked out at 49 µg/mL (≈ 95.2 µM); in test [2], 50 µg/mL (≈ 97.2 µM).

For the compound `C[C@]12CCC(=O)C[C@H]1CC[C@@H]1[C@@H]2CC[C@]2(C)[C@@H](c3ccc(=O)oc3)CC(=O)[C@@H]12`, the results for the IC50 in test [1] and in test [2] were 7 µg/mL (≈ 18.3 µM) and 10 µg/mL (≈ 26.1 µM), respectively.

As to `CCOC(=O)C/C=C(\C=O)C1[C@@H](O)C(=O)[C@H]2[C@@H]3CC[C@@H]4C[C@@H](OC(C)=O)CC[C@]4(C)[C@H]3CC[C@]12C` (stereo partly drawn), the IC50 amounted to 22 µg/mL (≈ 45 µM) in test [1] and 33 µg/mL (≈ 67.5 µM) in test [2].

Turning to `CC(=O)O[C@H]1CC[C@@]2(C)[C@H](CC[C@@H]3[C@@H]2CC[C@]2(C)[C@@H](c4ccc(=O)oc4)CC(=O)[C@@H]32)C1`, the IC50 in test [1] stood at 0.55 µg/mL (≈ 1.29 µM); in test [2], 1.8 µg/mL (≈ 4.22 µM).

`C[C@]12CC[C@@H](O)C[C@H]1CC[C@@H]1[C@@H]2CC[C@]2(C)[C@@H](c3ccc(=O)oc3)C[C@@H]3O[C@]312`: the 50% inhibitory concentration (IC50) turned out to be 4.7 µg/mL (≈ 12.2 µM) in test [1] and 6.4 µg/mL (≈ 16.6 µM) in test [2].

`C[C@]12CC[C@H](O)C[C@H]1CC[C@@H]1[C@@H]2CC[C@]2(C)[C@@H](c3ccc(=O)oc3)C[C@@H]3O[C@]312`: the results for the IC50 in test [1] and in test [2] were 20 µg/mL (≈ 52 µM) and 26 µg/mL (≈ 67.6 µM), respectively.

Regarding `C[C@]12CCC(=O)C=C1CCC1C2CC[C@]2(C)[C@@H](c3ccc(=O)oc3)CC[C@]12O` (stereo partly drawn), the IC50 in test [1] turned out to be 0.00019 µg/mL (≈ 0.000497 µM); in test [2], 0.82 µg/mL (≈ 2.14 µM).

On to `C[C@]12CCC(=O)C[C@H]1CCC1C2CC[C@]2(C)[C@@H](c3ccc(=O)oc3)C[C@@H]3O[C@@]132` (stereo partly drawn), for which the IC50 was found to be 8.7 µg/mL (≈ 22.7 µM) in test [1] and 43 µg/mL (≈ 112 µM) in test [2].

For the compound `CC(=O)O[C@H]1CC[C@]2(C)C3CC[C@@]4(C)C(=C[C@H](OC(C)=O)[C@@H]4c4ccc(=O)oc4)C3CC[C@@H]2C1` (stereo partly drawn), the IC50 in test [1] was determined as 5 µg/mL (≈ 10.7 µM); in test [2], 7.3 µg/mL (≈ 15.6 µM).

In the case of `CC(=O)O[C@@H]1CC[C@]2(C)C3CC[C@]4(C)[C@@H](c5ccc(=O)oc5)C[C@@H]5O[C@@]54C3CC[C@@H]2C1` (stereo partly drawn), the results for the IC50 in test [1] and in test [2] were 4.7 µg/mL (≈ 11 µM) and 43 µg/mL (≈ 101 µM), respectively.

Take `C[C@]12CC[C@H](O)C[C@@]1(O)CCC1C2CC[C@]2(C)[C@@H](c3ccc(=O)oc3)C[C@@H]3O[C@@]132` (stereo partly drawn): the results for the IC50 in test [1] and in test [2] were 0.52 µg/mL (≈ 1.3 µM) and 0.49 µg/mL (≈ 1.22 µM), respectively.

Turning to `CC(=O)O[C@H]1CC[C@]2(C)C3CC[C@]4(C)[C@@H](c5ccc(=O)oc5)[C@@H](O)[C@@H]5O[C@@]54C3CC[C@@H]2C1` (stereo partly drawn), the IC50 in test [1] is 0.88 µg/mL (≈ 1.99 µM); in test [2] it was 1 µg/mL (≈ 2.26 µM).

For `CC(=O)O[C@H]1CC[C@]2(C)C3CC[C@]4(C)[C@@H](c5ccc(=O)oc5)C[C@@H]5O[C@@]54C3CC[C@@H]2C1` (stereo partly drawn), the IC50 worked out at 5.9 µg/mL (≈ 13.8 µM) in test [1] and 7.3 µg/mL (≈ 17.1 µM) in test [2].

In the case of `CC(=O)O[C@H]1CC[C@@]2(C)[C@H](CC[C@@H]3[C@@H]2CC[C@]2(C)[C@@H](c4ccc(=O)oc4)C[C@H]4O[C@]342)C1`, the IC50 in test [1] worked out at 0.32 µg/mL (≈ 0.75 µM); in test [2] it was 0.95 µg/mL (≈ 2.23 µM).

Consider `C[C@]12CCC(=O)C[C@H]1CC[C@@H]1[C@@H]2CC[C@]2(C)[C@@H](c3ccc(=O)oc3)C[C@H]3O[C@]132`, for which the IC50 was determined as 5.8 µg/mL (≈ 15.2 µM) in test [1] and 9.7 µg/mL (≈ 25.4 µM) in test [2].

Consider `C[C@]12CC[C@H]3[C@@H](CC[C@@H]4C[C@@H](O)CC[C@@]43CO)[C@]13O[C@@H]3C[C@@H]2c1ccc(=O)oc1`, for which the results for the IC50 in test [1] and in test [2] were 0.61 µg/mL (≈ 1.52 µM) and 8.2 µg/mL (≈ 20.5 µM), respectively.

As usually defined, the IC50 is the concentration that inhibits the measured activity by half.
